Data on 9 compounds can be found in ChEMBL document CHEMBL1157296, “Cytotoxic and antimicrobial benzophenones from the leaves of Tovomita longifolia” (2006).

SMILES strings stand for the structures. Converted amounts (≈) assume the structure as drawn. The source made the active and inactive calls. No cut-off for these calls is given here.

Holding throughout (type): functional
The subject of test [1] is NCI-H460. The test can be described thus: Cytotoxicity against human H460 cells. In outline:
(§1)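 Human cancer cell lines of breast (MCF-7), CNS (SF-268) and lung (H-460) origin were tested by the Monks et al. method. All three lines were used throughout to monitor fractions and isolated compounds.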

For test [2], the system named is SF-268. The experiment in a line: Cytotoxicity against human SF268 cells. In outline:
as §1

In test [3] the test system is MCF7. The experiment in a line: Cytotoxicity against human MCF7 cells. In outline: as §1
Test [4] deals with Staphylococcus aureus. The test can be described thus: Antimicrobial activity against Staphylococcus aureus ATCC 6538.
In test [5] the test system is Candida albicans. The test can be described thus: Antimicrobial activity against Candida albicans ATCC 10231.
For test [6], the system named is Klebsiella pneumoniae. The test can be described thus: Antimicrobial activity against Klebsiella pneumoniae ATCC 10031.
The subject of test [7] is Mycolicibacterium smegmatis. The test can be described thus: Antimicrobial activity against Mycobacterium smegmatis ATCC 607.
The subject of test [8] is Pseudomonas aeruginosa. The test can be described thus: Antimicrobial activity against Pseudomonas aeruginosa ATCC 27853.
Test [9] concerns Escherichia coli. The experiment in a line: Antimicrobial activity against Escherichia coli ATCC 9637.
In test [10] the test system is Salmonella enterica subsp. enterica serovar Gallinarum. The test can be described thus: Antimicrobial activity against Salmonella gallinarum ATCC 9184.

Turning to `C=C(C)[C@H](O)CC/C(C)=C/Cc1c(O)cc(O)c(C(=O)c2ccccc2)c1O`, the outcome in test [1], in test [2] and in test [3] was inactive.

As to `COc1cccc2c1C(=O)c1c(O)c3c(c(O)c1C2=O)C[C@@](O)(C(=O)CO)C[C@@H]3O[C@H]1C[C@H](N)[C@H](O)[C@H](C)O1` [DOXORUBICIN], the GI50 in test [1] came out at 0.42 µg/mL (≈ 0.773 µM); in test [2], 0.5 µg/mL (≈ 0.92 µM); in test [3] it was 0.38 µg/mL (≈ 0.699 µM).

For the compound `CC(C)=CCC/C(C)=C/COc1cc(O)c(C(=O)c2ccccc2)c(O)c1`, the concentration for 50% growth inhibition (GI50) in [1] was 4.4 µg/mL (≈ 12 µM); in test [2], 2 µg/mL (≈ 5.46 µM); in test [3], 4.8 µg/mL (≈ 13.1 µM). Besides, the MIC in [4] and in [7] was 12.5 µg/mL (≈ 34.1 µM) in each case. Moreover, the outcome in test [5], in test [6], in test [8], in test [9] and in [10] was inactive.

As to `CN[C@@H]1[C@H](O[C@H]2[C@H](O[C@H]3[C@H](O)[C@@H](O)[C@H](N=C(N)N)[C@@H](O)[C@@H]3N=C(N)N)O[C@@H](C)[C@]2(O)C=O)O[C@@H](CO)[C@H](O)[C@H]1O.CN[C@@H]1[C@H](O[C@H]2[C@H](O[C@H]3[C@H](O)[C@@H](O)[C@H](N=C(N)N)[C@@H](O)[C@@H]3N=C(N)N)O[C@@H](C)[C@]2(O)C=O)O[C@@H](CO)[C@H](O)[C@H]1O.O=S(=O)(O)O.O=S(=O)(O)O.O=S(=O)(O)O` [STREPTOMYCIN SULFATE], the MIC in test [4] was determined as 12.5 µg/mL; in [6] it was 3.12 µg/mL; in test [7] it was 12.5 µg/mL; in test [8] it was 1.56 µg/mL; in [9], 6.25 µg/mL; in test [10] it was 3.12 µg/mL. For the same compound, the result in [5] was inactive.

As to `CC(C)=CCC/C(C)=C/Cc1c(O)cc(O)c(C(=O)c2ccccc2)c1O`, the result in [1], in [4], in [5], in test [6], in test [8] and in test [9] was inactive. Besides, the result in test [2], in test [10] and in test [3] was inactive. In addition, inhibition of growth in [7] (MIC) required 50 µg/mL (≈ 136 µM).

For `C=C(CCC=C(C)C)[C@H](O)Cc1c(O)cc(O)c(C(=O)c2ccccc2)c1O`, the GI50 amounted to 7.8 µg/mL (≈ 20.4 µM) in [1], 6.5 µg/mL (≈ 17 µM) in test [2] and 6.7 µg/mL (≈ 17.5 µM) in [3].

For `CC(C)=CCC[C@]1(C)Oc2c(c(O)cc(O)c2C(=O)c2ccccc2)C[C@@H]1O`, the GI50 was found to be 6.5 µg/mL (≈ 17 µM) in test [1], 5.6 µg/mL (≈ 14.6 µM) in test [2] and 6.8 µg/mL (≈ 17.8 µM) in test [3]. Besides, the result in test [4], in test [5], in test [8], in test [9] and in [10] was inactive. Further, the MIC in test [6] and in [7] was 25 µg/mL (≈ 65.4 µM) in each case.

Turning to `C[C@@H]1[C@H](O)[C@@H](C)/C=C/C=C/C=C/C=C/C=C/C=C/C=C/[C@H](O[C@@H]2O[C@H](C)[C@@H](O)[C@H](N)[C@@H]2O)C[C@@H]2O[C@](O)(C[C@@H](O)C[C@@H](O)[C@H](O)CC[C@@H](O)C[C@@H](O)CC(=O)O[C@H]1C)C[C@H](O)[C@H]2C(=O)O`, the outcome in test [4], in [6], in [7], in test [8], in test [9] and in test [10] was inactive.

In the case of `CC1(C)CCC[C@]2(C)Oc3c(c(O)cc(O)c3C(=O)c3ccccc3)C[C@@H]12`, the GI50 in [1] came out at 2.1 µg/mL (≈ 5.73 µM); in [2], 1.7 µg/mL (≈ 4.64 µM); in [3], 1.8 µg/mL (≈ 4.91 µM). Further, the MIC in test [4] stood at 12.5 µg/mL (≈ 34.1 µM); in test [6] it was 6.25 µg/mL (≈ 17.1 µM); in [7], 6.25 µg/mL (≈ 17.1 µM); in [8], 12.5 µg/mL (≈ 34.1 µM); in test [10], 12.5 µg/mL (≈ 34.1 µM). For the same compound, the outcome in test [5] and in [9] was inactive.

For orientation: GI50 means the concentration at which growth is held to half of that of the control. What is called MIC is the least concentration at which growth counts as inhibited. A lower MIC goes with greater potency.
